Laboratory results published in ChEMBL document CHEMBL4334446, “Evaluating the effects of fluorine on biological properties and metabolic stability of some antitubulin 3-substituted 7-phenyl-pyrroloquinolinones” (Eur J Med Chem, 2019).
Calls of active or inactive are those of the source. The rule behind the calls is not given here.

Assays:
HeLa [1] = test: Induction of apoptosis in human HeLa cells assessed as increase in H2AX expression at 50 to 100 nM incubated upto 48 hrs by western blot analysis; format: functional, cell-based
In short: (§1)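 HeLa cells were exposed for set times, including 24 and 48 h, then washed in cold PBS and lysed on ice for 30 min. Lysates were cleared at 15000 × g at 4 °C. 10 µg protein was run by SDS-PAGE and transferred to PVDF. Blots were probed 2 h at room temperature with primary antibodies, then peroxidase secondary antibodies, and detected by ECL. Membranes were reprobed for actin as loading control.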

HeLa [2] = test: Cell cycle arrest in human HeLa cells assessed as decrease in phosphorylated form of cdc2 kinase at 50 to 100 nM incubated for 48 hrs by western blot analysis; format: functional, cell-based; in short: as §1
HeLa [3] = test: Cell cycle arrest in human HeLa cells assessed as disappearance in cdc25c protein expression at 50 to 100 nM incubated for 48 hrs by western blot analysis; format: functional, cell-based; in short: as §1
HeLa [4] = test: Induction of apoptosis in human HeLa cells assessed as decrease in Bcl2 protein expression at 10 to 100 nM incubated for 24 hrs by western blot analysis; format: functional, cell-based; in short: as §1
A2058 [5] = test: Induction of cell cycle arrest in human A2058 cells assessed as reduction in cell population at G1 phase at 50 to 100 nM incubated for 24 hrs by PI staining based flow cytometric analysis; format: functional
In short: (§2)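 A375 and A2058 melanoma cells were treated 24 h. Cells were fixed in ice-cold 70% ethanol, then given lysis buffer with RNase A and 0.1% Triton X-100 and stained with PI. Phase distribution came from flow cytometric DNA histograms. Mean ± SEM of two independent experiments.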

A-375 [6] = test: Induction of cell cycle arrest in human A375 cells assessed as accumulation of cells at G2/M phase at 50 to 100 nM incubated for 24 hrs by PI staining based flow cytometric analysis; format: functional; in short: as §2
B16-BL6 [7] = test: Antitumour activity against mouse B16-BL6 cells allografted in C57BL/6 mouse assessed as reduction in tumor mass at 3 mg/kg, ip administrated every other day relative to control; format: functional
In short: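 Male C57BL/6 mice (six weeks old) got 2.5×10^5 BL6-B16 murine melanoma cells s.c. in the dorsolateral flank, in PBS. Once tumors were measurable (about 100 mm³), mice were randomized and given drug i.p. every other day in 50 µL DMSO. Vehicle (DMSO) group served as control. Tumor volume = (D × d²)/2; tumor weight taken at end. 5 animals per group, mean ± SEM.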

A-375 [8] = test: Growth inhibition of human A375 cells incubated for 72 hrs by MTT assay; format: functional; details: A-375, 72 h
HeLa [9] = test: Induction of ROS generation in human HeLa cells at 100 nM incubated for 12 to 24 hrs by H2DCFDA staining based flow cytometric analysis; format: functional, cell-based
In short: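 HeLa cells were treated 6, 12, 24 and 48 h, then stained with H2-DCFDA. ROS fluorescence was read by flow cytometry. Mean ± SEM of three independent experiments.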

B16-BL6 [10] = test: Growth inhibition of mouse B16-BL6 cells incubated for 72 hrs by MTT assay; format: functional; details: B16-BL6, 72 h
HeLa [11] = test: Induction of mitochondrial membrane depolarization in human HeLa cells at 10 to 100 nM measured at early apoptotic stage of cells by JC1 staining based flow cytometric analysis; format: functional, cell-based; details: TDE = time-dependent effect
In short: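 HeLa cells were treated 6, 12, 24 and 48 h with 10–100 nM. Cells were stained with JC-1, and the fraction with low mitochondrial potential was measured by flow cytometry. Mean ± SEM of three independent experiments.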

HeLa [12] = test: Induction of cell cycle arrest in human HeLa cells assessed as accumulation at M phase by measuring p-histone H3 level at 50 to 100 nM incubated for 24 hrs by PI staining based flow cytometric analysis; format: functional
A2058 [13] = test: Growth inhibition of human A2058 cells incubated for 72 hrs by MTT assay; format: functional; details: A2058, 72 h
[14] = Toxicity in C57BL/6 mouse allografted with mouse B16-BL6 cells assessed as change in body weight at 3 to 7.5 mg/kg, ip administrated every other day; format: organism-based; details: in vivo
In short: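 Male six-week-old C57BL/6 mice were given BL6-B16 murine melanoma cells subcutaneously in the dorsolateral flank in PBS. Once tumours reached about 100 mm³, mice were randomised and dosed intraperitoneally every other day with 3.0 or 7.5 mg/kg in DMSO, or vehicle alone. Body weight change was followed; 5 animals per group, mean ± SEM.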

HeLa [15] = test: Increase in cyclin B1 protein expression level in human HeLa cells incubated for 24 to 48 hrs by western blot analysis; format: functional, cell-based; in short: as §1
HeLa [16] = test: Induction of apoptosis in human HeLa cells assessed as decrease in Mcl1 protein expression at 50 to 100 nM incubated upto 48 hrs by western blot analysis; format: functional, cell-based; details: 10 to 100 nM, in the assay text read “10 to 100 nM” for “50 to 100 nM”; in short: as §1
HeLa [17] = test: Induction of apoptosis in human HeLa cells at 50 nM incubated for 24 to 48 hrs by annexin-V FITC and PI staining based flow cytometric analysis; format: functional, cell-based
In short: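 HeLa cells were treated 24 or 48 h, then harvested and double-stained with annexin-V-FITC and PI for flow cytometry. Populations were separated as live, early apoptotic, late apoptotic and necrotic. Mean ± SEM of three independent experiments.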

[18] = Metabolic stability in human liver microsomes assessed as retention time of 7-phenyl-3H-pyrrolo[3,2-f]quinolin-9(6H)-one metabolite at 10 uM incubated for 60 mins in presence of NADPH by HPLC analysis; format: ADME, Microsome; details: 1 h
In short: (§3)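 Compound (10 µM) was incubated with pooled mixed-gender HLMs (0.5 mg protein/mL), 1 mM NADPH and 0.1 M KH2PO4 pH 7.4 for 60 min at 37 °C, aerobic. The reaction was started with microsomes and stopped with ice-cold acetonitrile; controls lacked NADPH. The supernatant went to C8 HPLC with fluorescence detection (ex 344, em 493 nm). Collected peaks were analyzed by ESI+ mass spectrometry.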

[19] = Metabolic stability in human liver microsomes assessed as 7-phenyl-3H-pyrrolo[3,2-f]quinolin-9(6H)-one metabolite formation at 10 uM incubated for 60 mins in presence of NADPH by ESI-MS analysis; format: ADME, Microsome; details: 1 h; in short: as §3

| SMILES | Activity (HeLa [1]) | inhibition (HeLa [2]) | inhibition (HeLa [3]) | Activity (HeLa [4]) | Activity (A2058 [5]) | Activity (A-375 [6]) | inhibition in vivo at 3 mg/kg (B16-BL6 [7]) [%] | GI50 (A-375 [8]) [µM] | Activity (HeLa [9]) | GI50 (B16-BL6 [10]) [µM] | Activity (HeLa [11]) | Activity (HeLa [12]) | GI50 (A2058 [13]) [µM] | Activity [14] | Activity (HeLa [15]) | Activity (HeLa [16]) | Activity (HeLa [17]) | Retention_time [18] [min] | Drug metabolism [19] |
| --- | --- | --- | --- | --- | --- | --- | --- | --- | --- | --- | --- | --- | --- | --- | --- | --- | --- | --- | --- |
| CCn1ccc2c3c(=O)cc(-c4ccccc4F)[nH]c3ccc21 | Active | Active | Active | Active | Active | Active | 28.6 | 0.0155 | Active | 0.01 | Tde | Active | 0.0048 | Non-Toxic | Dose-dependent effect | Active | Active |  |  |
| CCn1ccc2c3c(=O)cc(-c4ccccc4)[nH]c3ccc21 |  |  |  |  |  |  |  |  |  |  |  |  |  |  |  |  |  | 11.2 | Metabolite_Detected |
